Screening results (PubChem)
Hits are enriched below; roughly 5.8% of the tested compounds scored in any of these assays.
GASC1 inh: inhibitors of GASC-1 (KDM4C) histone demethylase, primary screen, biochemical, single concentration HTS. inhibition, % at 12.5 µM. 0.15% of 96,000 active. AID 720574, 2013. GST-KDM4C 2-372, H3K9me3 peptide, LANCE TR-FRET;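 active means mean replicate inhibition above about 25%, with at least 55% of replicates also reaching it, limit read from the data, passing the limit was not always enough; inconclusive means only one of those two conditions met; inactive means neither condition met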
Target sequence (Q9H3R0 2-372 limits assumed): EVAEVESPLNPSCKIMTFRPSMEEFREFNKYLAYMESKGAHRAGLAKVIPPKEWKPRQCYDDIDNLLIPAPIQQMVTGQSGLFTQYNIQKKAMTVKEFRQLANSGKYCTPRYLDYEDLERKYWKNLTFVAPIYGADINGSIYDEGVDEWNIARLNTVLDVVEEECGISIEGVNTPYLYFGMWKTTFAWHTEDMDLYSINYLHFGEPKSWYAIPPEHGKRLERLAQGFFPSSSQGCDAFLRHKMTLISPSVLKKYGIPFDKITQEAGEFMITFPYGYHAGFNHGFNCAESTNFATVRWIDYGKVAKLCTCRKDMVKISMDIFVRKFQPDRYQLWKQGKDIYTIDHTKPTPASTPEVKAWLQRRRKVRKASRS
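Material: GST-tagged GASC-1 (JMJD2C) catalytic fragment, aa 2-372 / Quantity: enzyme final amount 10 nM / Medium: HEPES buffer, pH 7.5, plus ascorbate / Doses: one test concentration per compound / Incubation: 30 min reaction, 60 min detection, RT / Measured by: LANCE TR-FRET / Read-out: inhibition from TR-FRET ratio decrease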
Pf Dd2 growth: P. falciparum Dd2 growth inhibitors, primary screen, SYBR Green fluorescence, single dose replicates; 72 h; active compounds read low; activity change, % at 10 µM; 2.3% of 94,000 active; AID 1159554, 2015; in the data active means activity change below about -80%; inconclusive means no clear call, values can overlap the other calls
IDH1 R132H inh: inhibitors of IDH1 R132H reductase, primary screen, biochemical, plate reader, single point. 0.18% of 70,000 active. diaphorase/resazurin fluorescence, 60 min. inhibition, % at 10 µM. Isocitrate dehydrogenase [NADP] cytoplasmic (Homo sapiens), O75874; in the data active means inhibition above about 34%; inconclusive means no clear call, values can overlap the other calls; inactive means below about 11%;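 further: 0% = DMSO and 100% = no enzyme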
Target sequence (O75874 whole entry R132H): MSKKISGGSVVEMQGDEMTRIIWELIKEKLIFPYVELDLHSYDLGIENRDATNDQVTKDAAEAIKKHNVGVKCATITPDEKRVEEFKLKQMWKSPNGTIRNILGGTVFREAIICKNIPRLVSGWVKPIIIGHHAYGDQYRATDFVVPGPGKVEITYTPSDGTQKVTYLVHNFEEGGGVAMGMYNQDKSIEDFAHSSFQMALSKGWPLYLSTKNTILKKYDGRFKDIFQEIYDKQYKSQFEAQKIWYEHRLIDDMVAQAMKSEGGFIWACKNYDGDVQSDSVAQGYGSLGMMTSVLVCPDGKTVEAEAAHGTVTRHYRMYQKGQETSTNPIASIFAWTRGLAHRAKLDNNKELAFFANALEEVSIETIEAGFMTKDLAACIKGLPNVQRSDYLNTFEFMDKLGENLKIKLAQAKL
T cruzi growth-1: T. cruzi intracellular proliferation inhibitors, primary screen, cell-based, beta-gal Tulahuen parasites, NIH3T3 host, luminescence. T. cruzi beta-gal in NIH3T3, GalScreen luminescence, 90 h. inhibition, % at 8.34 µM. 5.9% of 77,000 active. AID 624255, 2012;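 active means mean inhibition above about 93%, with at least 55% of replicates each passing it, limit read from the data, passing the limit was not always enough; inconclusive means only one of those two conditions holds; inactive means neither condition holds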
T cruzi growth-2: T. cruzi intracellular proliferation inhibitors, confirmation, cell-based, NIH3T3 host, beta-gal parasite, luminescence, cherry-pick; shares compounds with T cruzi growth-1; T. cruzi beta-gal in NIH3T3, GalScreen luminescence, 90 h; inhibition, % at 8.35 µM; 72% of 5,600 active; AID 651739, 2012;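 active means mean replicate inhibition above about 95% and at least 55% of replicates individually reaching it, limit read from the data; inconclusive means only one of the two criteria is met; inactive means neither criterion is met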
T cruzi growth-3: inhibitors of intracellular T. cruzi replication, confirmation, NIH3T3 host cells, beta-gal parasites, cherry-pick, set 2 | shares compounds with T cruzi growth-1 | T. cruzi beta-gal in NIH3T3, GalScreen luminescence, 90 h | inhibition, % at 2.09 µM | 21% of 5,600 active | AID 651740, 2012;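 active means mean inhibition above about 95%, with at least 55% of replicates also reaching it, limit read from the data; inconclusive means meets just one of the two conditions; inactive means meets neither condition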;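 further: plate controls were neutral control median for no effect and positive control median for full effect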
NIH3T3 tox: cytotoxicity in mouse NIH/3T3 fibroblasts, confirmation, cytotoxicity control for T. cruzi proliferation inhibitor project, cell-based, cherry-pick, single point; shares compounds with T cruzi growth-1; NIH/3T3 viability, CellTiter-Glo ATP luminescence, 90 h; cytotoxicity (signal decrease), % at 8.35 µM; 14% of 5,600 active; AID 651742, 2012;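 active means mean signal decrease across replicates above about 35% based on untreated-well scatter, with enough replicates individually passing, limit read from the data; inconclusive means no rule stated though some were filed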;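 further: 0% = median of neutral control wells and 100% = median of positive control wells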
NIH3T3 tox 2: NIH/3T3 fibroblast cytotoxicity, confirmation, cytotoxicity control, cell-based, cherry-pick, single point, set 2 | shares compounds with T cruzi growth-1 | inhibition, % at 24.9 µM | NIH/3T3 viability, CellTiter-Glo ATP luminescence, 90 h | 56% of 5,600 active;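 active means mean loss of cell viability signal at or above a set limit, and enough replicates individually reaching it; inconclusive means meets only the mean limit or only the replicate share; inactive means meets neither condition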;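 further: 0% = median of neutral control wells and 100% = median of positive control wells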
An asterisk follows results filed as active; ? = inconclusive; nt = not tested or not shown.

SMILES	GASC1 inh	Pf Dd2 growth	IDH1 R132H inh	T cruzi growth-1	T cruzi growth-2	T cruzi growth-3	NIH3T3 tox	NIH3T3 tox 2
O=C(C[C@@H]1C[C@H]2c3cc(NS(=O)(=O)c4ccc(F)cc4)ccc3O[C@H]2[C@H](CO)O1)NCc1ccccc1	-2.6	-2.3	0.0	-75.5	nt	nt	nt	nt
CN(C)CC(=O)Nc1ccc2c(c1)[C@H]1C[C@@H](CC(=O)N3CCc4ccccc4C3)O[C@H](CO)[C@H]1O2	-1.8	13.5	-0.1	105.1*	64.6	9.2	-8.8	-3.8
Cc1ccc(-c2ccc3c(c2)O[C@@H](CN(C)C(=O)C2CCCCC2)[C@@H](C)CN([C@H](C)CO)S3(=O)=O)cc1	-2.2	-67.8	nt	123.2*	99.2*	93.4	13.0	106.1*
C[C@@H]1CN([C@H](C)CO)C(=O)c2cc(NC(=O)Nc3cccc4ccccc34)ccc2O[C@H]1CN(C)Cc1ccc(-c2ccccc2)cc1	0.6	8.5	-0.6	112.3*	103.2*	90.7	8.7	-1.4
O=S(=O)(c1ccccc1)N1CCCCN2[C@H](CO)[C@@H](c3ccc(C#Cc4cccnc4)cc3)[C@H]2C1	nt	-36.6	nt	?	109.9*	61.8	24.9	78.7*
C[C@H]1CN([C@@H](C)CO)S(=O)(=O)c2ccc(C#CC3CC3)cc2O[C@H]1CN(C)Cc1ccccc1	0.4	-25.3	-0.3	57.5	nt	nt	nt	nt
C[C@H]1CN([C@@H](C)CO)C(=O)Cc2cc(N(C)C)ccc2O[C@@H]1CN(C)Cc1ccc2c(c1)OCO2	6.6	-2.1	0.0	107.2*	101.3*	63.0	1.2	11.5
C[C@H](CO)N1C[C@H](C)[C@H](CN(C)S(=O)(=O)c2ccc(Cl)cc2)OCCCC[C@H](C)Oc2ccc(NS(=O)(=O)c3cccs3)cc2C1=O	0.5	nt	nt	111.1*	96.9*	44.8	-24.5	-46.1
COc1cccc(NC(=O)c2ccc(NCc3cccnc3)c([N+](=O)[O-])c2)c1	nt	nt	-0.3	nt	nt	nt	nt	nt
CSc1ccc(C(Nc2ccccn2)c2cc(Cl)c3cccnc3c2O)cc1 (configuration not stated)	nt	nt	0.0	nt	nt	nt	nt	nt
CSc1cccc(NC(=O)CSc2nnc(-c3cccc(C)c3)n2-c2ccccc2)c1	nt	nt	0.2	nt	nt	nt	nt	nt
O=C(c1ccccc1F)N1CC[C@@H]2[C@@H](CO)Nc3ccc(C#Cc4ccccc4)cc3[C@@H]21	-4.5	-34.7	nt	?	108.9*	85.8	9.0	104.0*
C[C@@H]1CN([C@H](C)CO)S(=O)(=O)c2ccc(C#Cc3ccccn3)cc2O[C@H]1CN(C)Cc1ccccc1	-17.6	-26.0	0.0	105.8*	103.9*	79.4	19.0	98.5*
Cn1cc(C(c2ccc([N+](=O)[O-])o2)c2cn(C)c3ccccc23)c2ccccc21	nt	nt	-0.4	nt	nt	nt	nt	nt
CC(C)CC#Cc1ccc2c(c1)O[C@@H](CN(C)C(=O)c1ccncc1)[C@H](C)CN([C@@H](C)CO)S2(=O)=O	18.7	-0.3	1.6	94.4	nt	nt	nt	nt
COC(=O)c1c(NC(=S)Nc2cc3oc4ccccc4c3cc2OC)sc2c1CCCC2	nt	nt	-0.4	nt	nt	nt	nt	nt
C[C@@H]1CN([C@H](C)CO)C(=O)Cc2cc(NC(=O)CCCCCC(=O)Nc3ccccc3N)ccc2O[C@H]1CN(C)S(=O)(=O)c1ccc(Cl)cc1	-1.1	-50.8	0.6	-12.6	nt	nt	nt	nt
CCn1c(SCC(=O)c2cccc([N+](=O)[O-])c2)nnc1-c1ccc(Cl)cc1	nt	nt	0.1	nt	nt	nt	nt	nt
CC1(C)CC(=O)C=C(NCC2CCN(C(=S)Nc3ccccc3)CC2)C1	nt	nt	0.4	nt	nt	nt	nt	nt
C/C=C/c1ccc2c(c1)O[C@@H](CN(C)C(=O)Nc1ccc(C(F)(F)F)cc1)[C@H](C)CN([C@H](C)CO)S2(=O)=O	0.2	-17.4	2.9	111.8*	93.9	103.2*	43.3*	54.8*
Cc1ccccc1-c1ccc([C@H]2[C@@H](CO)N3CCCCN(S(=O)(=O)c4ccc(F)cc4)C[C@H]23)cc1	-1.9	-66.9	nt	109.2*	98.3*	?	12.5	104.8*
O=C(c1ccncc1)N1CCCCN2[C@H](CO)[C@H](c3ccc(-c4ccccc4)cc3)[C@@H]2C1	-1.5	46.0	nt	119.5*	82.5	5.6	-9.3	18.2
CCOc1ccc(NC(=O)Cn2cc([N+](=O)[O-])cn2)cc1	nt	nt	-0.3	nt	nt	nt	nt	nt
Cc1ccccc1-c1ccc([C@H]2[C@@H](CO)N3CCCCN(C(=O)c4cccnc4)C[C@H]23)cc1	-1.0	26.3	nt	99.1*	97.0*	47.4	17.8	9.4
COC(=O)C1=CC(C(=O)c2ccccc2)=NN(c2ccccc2)C1C(=O)OC (configuration not stated)	nt	nt	-1.2	nt	nt	nt	nt	nt
SMILES	GASC1 inh	Pf Dd2 growth	IDH1 R132H inh	T cruzi growth-1	T cruzi growth-2	T cruzi growth-3	NIH3T3 tox	NIH3T3 tox 2
OC(COc1ccc(Cl)cc1)Cn1cnc(-c2ccccc2)c1 (configuration not stated)	nt	nt	-0.2	nt	nt	nt	nt	nt
CCCN(C)C[C@@H]1Oc2cc(C#Cc3ccc(F)cc3)ccc2S(=O)(=O)N([C@@H](C)CO)C[C@@H]1C	2.7	-63.9	-0.2	85.4*	108.5*	?	?	105.7*
O=C(Nc1ccccc1F)N1CCCCN2[C@H](CO)[C@H](c3ccc(-c4cccnc4)cc3)[C@@H]2C1	1.1	29.8	nt	113.0*	104.8*	28.9	-3.4	10.7
O=C(C[C@@H]1C[C@H]2c3cc(NS(=O)(=O)c4ccc(F)cc4)ccc3O[C@H]2[C@@H](CO)O1)N1CCc2ccccc2C1	0.0	-27.4	0.1	117.4*	87.9	24.3	10.8	1.1
O=C(Nc1ccc(C(F)(F)F)cc1)Nc1ccc2c(c1)[C@@H]1C[C@@H](CC(=O)N3CCc4ccccc4C3)O[C@H](CO)[C@@H]1O2	-1.5	-48.6	0.2	138.1*	97.5*	?	-2.6	103.9*
CN1C(=O)c2cc(NC(=O)c3cccc(Cl)c3)ccc2OC[C@@H]2O[C@@H](CC(=O)NC3CCCCC3)CC[C@H]21	2.6	-7.5	nt	96.4*	?	43.0	9.1	?
C[C@@H]1CN([C@H](C)CO)S(=O)(=O)c2ccc(C#CC3CC3)cc2O[C@@H]1CN(C)C(=O)c1ccccc1	-2.0	-38.7	0.2	?	106.2*	63.3	32.7	51.5*
